Reference: PMC4452124 (Toxicology research, 2014)
Where two headings read alike, the source gives them in different places.

Key:
[1] = biological target: T1, human BCRP (Homo sapiens, UniProt Q9UNQ0); test: biochemical
T1 sequence (Q9UNQ0 1-655): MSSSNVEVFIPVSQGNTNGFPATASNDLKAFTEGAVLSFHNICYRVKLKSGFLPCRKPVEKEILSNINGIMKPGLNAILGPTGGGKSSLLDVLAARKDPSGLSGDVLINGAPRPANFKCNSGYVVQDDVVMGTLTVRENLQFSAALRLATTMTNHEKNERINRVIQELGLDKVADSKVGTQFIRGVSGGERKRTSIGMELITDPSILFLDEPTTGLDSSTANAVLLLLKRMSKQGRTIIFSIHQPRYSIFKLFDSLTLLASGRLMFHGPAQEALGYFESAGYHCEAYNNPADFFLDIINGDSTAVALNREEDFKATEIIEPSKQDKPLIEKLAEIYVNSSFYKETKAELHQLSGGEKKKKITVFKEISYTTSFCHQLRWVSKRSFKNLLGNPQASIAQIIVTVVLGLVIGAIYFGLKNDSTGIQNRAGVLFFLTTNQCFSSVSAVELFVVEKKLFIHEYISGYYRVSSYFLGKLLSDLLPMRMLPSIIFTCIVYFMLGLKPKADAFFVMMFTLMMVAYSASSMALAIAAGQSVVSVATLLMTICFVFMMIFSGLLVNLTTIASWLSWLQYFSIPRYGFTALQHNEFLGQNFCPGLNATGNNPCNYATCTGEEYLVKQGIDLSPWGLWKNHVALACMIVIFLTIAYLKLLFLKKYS

[2] = biological target: T1, human BCRP; test: biochemical; remark: listed apart in the source
[3] = biological target: T2, BCRP in BeWo cells (Homo sapiens, UniProt Q9UNQ0)
T2 sequence (Q9UNQ0 1-655): T1 sequence (Q9UNQ0 1-655)

[4] = biological target: T1, human BCRP; test: BCRP ATPase assay, activation of baseline activity; assay type: biochemical; conditions: absence of sulfasalazine
[5] = biological target: T1, human BCRP
[6] = alamarBlue cell viability, HEK cells expressing empty vector; assay type: cell-based; conditions: human
[7] = tested on: BCRP (wild-type); test: alamarBlue cell viability, HEK cells expressing WT BCRP; assay type: cell-based; conditions: human
[8] = tested on: BCRP (Q141K variant); test: alamarBlue cell viability, HEK cells expressing Q141K BCRP; assay type: cell-based; conditions: human
[9] = biological target: T3, WT BCRP in HEK cells (Homo sapiens, UniProt Q9UNQ0); test: Hoechst 33342 fluorescent substrate transport assay in WT BCRP HEK cells; assay type: cell-based; conditions: Hoechst 33342 7 μM
T3 sequence (Q9UNQ0 1-655): T1 sequence (Q9UNQ0 1-655)

[10] = biological target: T2, BCRP in BeWo cells; test: Intracellular zearalenone accumulation by ELISA in BeWo cells; assay type: cell-based; conditions: zearalenone 10 μM, Ko143 1 μM
[11] = tested on: BCRP protein expression in BeWo cells; test: Western blot of BCRP protein in BeWo cells after zearalenone exposure; assay type: cell-based, human; conditions: 48 h, 1 or 10 μM
Procedure, shortened: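 BeWo choriocarcinoma cells grown in DMEM F-12 with 10% FBS and 1% penicillin-streptomycin at 37°C, 5% CO2, used at 80–90% confluence, then exposed to test compound (0, 1 or 10 μM). Lysate protein measured by BCA; 5 μg resolved on 4–12% Bis-Tris SDS gels and probed for BCRP (~72 kDa), with β-actin as loading control. Bands semi-quantified.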

[12] = biological target: T4, Bcrp (Mus musculus, UniProt Q7TMS5); test: Pilot study of plasma zearalenone in Bcrp-null versus wild-type mice; assay type: in vivo; conditions: after oral dosing, pilot studies, data not shown
T4 sequence (Q7TMS5 1-657): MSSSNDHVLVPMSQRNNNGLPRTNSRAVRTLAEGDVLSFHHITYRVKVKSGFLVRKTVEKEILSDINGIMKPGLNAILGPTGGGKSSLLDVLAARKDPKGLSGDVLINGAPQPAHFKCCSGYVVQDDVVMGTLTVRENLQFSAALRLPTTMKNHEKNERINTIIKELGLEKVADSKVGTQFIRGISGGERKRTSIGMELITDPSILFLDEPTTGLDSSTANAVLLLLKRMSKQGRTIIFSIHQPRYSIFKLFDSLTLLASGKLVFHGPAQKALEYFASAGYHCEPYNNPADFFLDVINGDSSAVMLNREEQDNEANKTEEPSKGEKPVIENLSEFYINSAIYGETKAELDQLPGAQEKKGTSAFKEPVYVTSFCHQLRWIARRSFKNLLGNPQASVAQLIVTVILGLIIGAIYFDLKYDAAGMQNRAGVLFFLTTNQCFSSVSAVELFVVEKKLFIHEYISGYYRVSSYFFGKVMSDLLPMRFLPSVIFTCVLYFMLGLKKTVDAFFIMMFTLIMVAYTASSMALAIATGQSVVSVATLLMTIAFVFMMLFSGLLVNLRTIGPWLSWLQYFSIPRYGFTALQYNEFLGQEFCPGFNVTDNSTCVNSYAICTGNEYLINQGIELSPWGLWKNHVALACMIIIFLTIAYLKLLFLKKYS

[13] = Inhibitory Concentration (IC50) Vesicle Assay, Lucifer yellow (50 μM) transport, 2 min, 37°C
[14] = BeWo cells, Hoechst 33342 15 μM

Compound	IC50 [1, 13]	IC50 [2]	Concentration that increased intracellular Hoechst 33342 fluorescence [3, 14]	other results
Fc1ccc([C@]2(Cn3cncn3)O[C@H]2c2ccccc2Cl)cc1 (racemic) [Epoxiconazole, epoxiconazole]	64.7 µM	> 100 µM		
CC(C)(c1ccc(O)cc1)c1ccc(O)cc1 [Bisphenol A, bisphenol A]	55.5 µM	> 100 µM	50 µM	
O=c1c(-c2ccc(O)cc2)coc2cc(O)cc(O)c12 [Genistein, genistein]				Concentration that stimulated baseline ATPase activity [4]: ≥ 0.01 µM; IC50 ([1]; Inhibitory Concentration (IC50) Vesicle Assay): 1.9 µM; Change in BCRP-mediated ATPase activity [5]: no change in ATPase activity was detected; Concentration that increased intracellular Hoechst 33342 fluorescence ([3]; human): ≥ 10 µM; Increase in retention of Hoechst 33342 ([3]; human): 50–100%
COc1ccc(C(c2ccc(OC)cc2)C(Cl)(Cl)Cl)cc1 [Methoxychlor, methoxychlor]	38 µM	5.2 µM	100 µM	
O=C1c2c(O)ccc(O)c2C(=O)c2c(NCCNCCO)ccc(NCCNCCO)c21 [Mitoxantrone, mitoxantrone, reference compound]				CC50 [6]: 0.34 µM; CC50 [7]: 3.19 µM; CC50 [8]: 1.14 µM
CCCCC(C#N)(Cn1cncn1)c1ccc(Cl)cc1 (stereo not drawn) [Myclobutanil, myclobutanil]	62.7 µM	79 µM		
CCCN(CCOc1c(Cl)cc(Cl)cc1Cl)C(=O)n1ccnc1 [Prochloraz, prochloraz]	18.7 µM	42.6 µM		
C#CCOS(=O)OC1CCCCC1Oc1ccc(C(C)(C)C)cc1 (stereo not drawn) [Propargite, propargite]	31.8 µM	2.6 µM		
CCCC1COC(Cn2cncn2)(c2ccc(Cl)cc2Cl)O1 (stereo not drawn) [Propiconazole, propiconazole]	51.3 µM	63.6 µM		
CC(C)(C)C(O)(CCc1ccc(Cl)cc1)Cn1cncn1 (stereo not drawn) [Tebuconazole, tebuconazole]	41.1 µM	> 100 µM		
CCC[CH2][Sn]([CH2]CCC)[CH2]CCC [Tributyltin, tributyltin]			≥ 10 µM	IC50 ([1]; read-out: Inhibitory Concentration (IC50) Vesicle Assay, Lucifer yellow (50 μM) transport, 2 min, 37°C): 30.5 µM; Increase in retention of Hoechst 33342 ([3]; BeWo cells): 50–100%
C[C@H]1CCCC(=O)CCC/C=C/c2cc(O)cc(O)c2C(=O)O1 [Zearalenone, zearalenone]	4.8 µM	40.6 µM	50 µM	CC50 at 72 h [6]: 45.6 µM; CC50 at 72 h [7]: 171 µM; CC50 at 72 h [8]: 40.6 µM; Concentrations that increased Hoechst accumulation [9]: 10 to 100 µM; Increase of intracellular zearalenone levels on BCRP inhibition with Ko143 [10]: 2.7 fold; Effect on BCRP protein expression [11]: did not alter BCRP protein expression; Plasma zearalenone levels, Bcrp-null mice compared to wild-types [12]: ~ 10 fold
